Test results published in ChEMBL document CHEMBL1649324, “In vitro activity of tebipenem, a new oral carbapenem antibiotic, against beta-lactamase-nonproducing, ampicillin-resistant Haemophilus influenzae” (2010).
Converted amounts (≈) assume the structure as drawn.

Tests used:
Type in all cases: functional
Haemophilus influenzae [1] = assay: Antimicrobial activity against gBLNAS Haemophilus influenzae by agar dilution method
In short: (§1)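 Agar dilution on Mueller-Hinton agar with 0.5% yeast extract, 2% defibrinated heat-treated horse blood and 15 μg/ml β-NAD+. Plates were incubated 20 h at 37°C in 5% CO2, and the MIC was read. Clinical pediatric isolates (2005–2008) were assigned to genetic resistance classes by PCR.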

Haemophilus influenzae [2] = assay: Antimicrobial activity against gLow-BLNAR Haemophilus influenzae by agar dilution method; in short: as §1
Haemophilus influenzae [3] = assay: Antimicrobial activity against gBLNAR Haemophilus influenzae by agar dilution method
In short: (§2)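 Agar dilution MICs on Mueller-Hinton agar with 0.5% yeast extract, 2% defibrinated heat-treated horse blood and 15 μg/ml β-NAD+. Plates read after 20 h at 37°C in 5% CO2. Paediatric clinical isolates (2005–2008) assigned to genetic β-lactam resistance class by PCR. Values are MIC range, MIC50 and MIC90 per class.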

Haemophilus influenzae [4] = assay: Antimicrobial activity against gBLPAR-TEM1 Haemophilus influenzae by agar dilution method; in short: as §2
Haemophilus influenzae [5] = assay: Antimicrobial activity against gBLPACR-1 Haemophilus influenzae by agar dilution method; in short: as §1
Haemophilus influenzae [6] = assay: Antimicrobial activity against gBLPACR-2 Haemophilus influenzae by agar dilution method; in short: as §2
Haemophilus influenzae [7] = assay: Bactericidal activity against gBLNAR Haemophilus influenzae JPH002 assessed as reduction in bacterial load at MIC after 4 hrs by time-kill analysis
In short: (§3)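 Colonies precultured on chocolate agar were suspended in MH broth to 0.5 McFarland, diluted 10-fold in MH broth with yeast extract, horse blood and β-NAD+, then grown 120 min at 37°C. 500 μl was inoculated into 9.5 ml of the same supplemented broth containing drug at the MIC or 2× MIC, with or without 10% fresh human serum. Tubes were incubated static and viable counts sampled at set intervals.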

Haemophilus influenzae [8] = assay: Bactericidal activity against gBLNAR Haemophilus influenzae JPH002 assessed as reduction in bacterial load at MIC after 6 hrs by time-kill analysis; in short: as §3
Haemophilus influenzae [9] = assay: Bactericidal activity against gBLNAR Haemophilus influenzae JPH002 assessed as reduction in bacterial load at MIC after 2 hrs by time-kill analysis in presence of 10% human serum; in short: as §3
Haemophilus influenzae [10] = assay: Bactericidal activity against gBLNAR Haemophilus influenzae JPH002 assessed as reduction in bacterial load at MIC after 4 hrs by time-kill analysis in presence of 10% human serum; in short: as §3
Haemophilus influenzae [11] = assay: Bactericidal activity against gBLNAR Haemophilus influenzae JPH002 assessed as reduction in bacterial load at MIC after 6 hrs by time-kill analysis in presence of 10% human serum; in short: as §3
Haemophilus influenzae [12] = assay: Bactericidal activity against gBLNAR Haemophilus influenzae JPH1306 assessed as reduction in bacterial load at MIC after 4 hrs by time-kill analysis; in short: as §3
Haemophilus influenzae [13] = assay: Bactericidal activity against gBLNAR Haemophilus influenzae JPH1306 assessed as reduction in bacterial load at MIC after 6 hrs by time-kill analysis; in short: as §3
Haemophilus influenzae [14] = assay: Bactericidal activity against gBLNAR Haemophilus influenzae JPH1306 assessed as reduction in bacterial load at MIC after 2 hrs by time-kill analysis in presence of 10% human serum; in short: as §3
Haemophilus influenzae [15] = assay: Bactericidal activity against gBLNAR Haemophilus influenzae JPH1306 assessed as reduction in bacterial load at MIC after 4 hrs by time-kill analysis in presence of 10% human serum; in short: as §3
Haemophilus influenzae [16] = assay: Bactericidal activity against gBLNAR Haemophilus influenzae JPH1306 assessed as reduction in bacterial load at MIC after 6 hrs by time-kill analysis in presence of 10% human serum; in short: as §3

SMILES | MIC50 (Haemophilus influenzae [1]) | MIC90 (Haemophilus influenzae [1]) | MIC50 (Haemophilus influenzae [2]) | MIC90 (Haemophilus influenzae [2]) | MIC50 (Haemophilus influenzae [3]) | MIC90 (Haemophilus influenzae [3]) | MIC (Haemophilus influenzae [4]) | MIC (Haemophilus influenzae [5]) | MIC (Haemophilus influenzae [6]) | MIC (Haemophilus influenzae [2]) | log10cfu (Haemophilus influenzae [7]) | log10cfu (Haemophilus influenzae [8]) | log10cfu (Haemophilus influenzae [9]) | log10cfu (Haemophilus influenzae [10]) | log10cfu (Haemophilus influenzae [11]) | log10cfu (Haemophilus influenzae [12]) | log10cfu (Haemophilus influenzae [13]) | log10cfu (Haemophilus influenzae [14]) | log10cfu (Haemophilus influenzae [15]) | log10cfu (Haemophilus influenzae [16])
CC1(C)S[C@@H]2[C@H](NC(=O)[C@H](N)c3ccc(O)cc3)C(=O)N2[C@H]1C(=O)O [AMOXICILLIN] | 0.5 µg/mL (≈ 1.37 µM) | 0.5 µg/mL (≈ 1.37 µM) | 2 µg/mL (≈ 5.47 µM) | 4 µg/mL (≈ 10.9 µM) | 8 µg/mL (≈ 21.9 µM) | 32 µg/mL (≈ 87.6 µM) | 8 µg/mL (≈ 21.9 µM) | 8 µg/mL (≈ 21.9 µM) | 2 µg/mL (≈ 5.47 µM) | – | – | – | – | – | – | – | – | – | – | –
CC1(C)S[C@@H]2[C@H](NC(=O)[C@H](N)c3ccccc3)C(=O)N2[C@H]1C(=O)O [AMPICILLIN] | 0.25 µg/mL (≈ 0.715 µM) | 0.5 µg/mL (≈ 1.43 µM) | 1 µg/mL (≈ 2.86 µM) | 1 µg/mL (≈ 2.86 µM) | 2 µg/mL (≈ 5.72 µM) | 8 µg/mL (≈ 22.9 µM) | 8 µg/mL (≈ 22.9 µM) | 8 µg/mL (≈ 22.9 µM) | 2 µg/mL (≈ 5.72 µM) | – | – | – | – | – | – | – | – | – | – | –
CC[C@H]1OC(=O)[C@H](C)[C@@H](O[C@H]2C[C@@](C)(OC)[C@@H](O)[C@H](C)O2)[C@H](C)[C@@H](O[C@@H]2O[C@H](C)C[C@H](N(C)C)[C@H]2O)[C@](C)(O)C[C@@H](C)CN(C)[C@H](C)[C@@H](O)[C@]1(C)O [AZITHROMYCIN] | 2 µg/mL (≈ 2.67 µM) | 4 µg/mL (≈ 5.34 µM) | 2 µg/mL (≈ 2.67 µM) | 2 µg/mL (≈ 2.67 µM) | 2 µg/mL (≈ 2.67 µM) | 4 µg/mL (≈ 5.34 µM) | 1 µg/mL (≈ 1.34 µM) | 2 µg/mL (≈ 2.67 µM) | 2 µg/mL (≈ 2.67 µM) | – | – | – | – | – | – | – | – | – | – | –
C=CC1=C(C(=O)O)N2C(=O)[C@@H](NC(=O)/C(=N\O)c3csc(N)n3)[C@H]2SC1 [CEFDINIR] | 0.25 µg/mL (≈ 0.632 µM) | 0.5 µg/mL (≈ 1.26 µM) | 0.5 µg/mL (≈ 1.26 µM) | 2 µg/mL (≈ 5.06 µM) | 8 µg/mL (≈ 20.2 µM) | 32 µg/mL (≈ 80.9 µM) | 0.25 µg/mL (≈ 0.632 µM) | 1 µg/mL (≈ 2.53 µM) | 8 µg/mL (≈ 20.2 µM) | 0.5 µg/mL (≈ 1.26 µM) | – | – | – | – | – | – | – | – | – | –
CO/N=C(\C(=O)N[C@@H]1C(=O)N2C(C(=O)O)=C(COC(C)=O)CS[C@H]12)c1csc(N)n1 [CEFOTAXIME] | 0.016 µg/mL (≈ 0.0351 µM) | 0.031 µg/mL (≈ 0.0681 µM) | 0.031 µg/mL (≈ 0.0681 µM) | 0.12 µg/mL (≈ 0.263 µM) | 0.5 µg/mL (≈ 1.1 µM) | 1 µg/mL (≈ 2.2 µM) | 0.008 µg/mL (≈ 0.0176 µM) | 0.031 µg/mL (≈ 0.0681 µM) | 0.25 µg/mL (≈ 0.549 µM) | – | – | – | – | – | – | – | – | – | – | –
CC[C@H]1OC(=O)[C@H](C)[C@@H](O[C@H]2C[C@@](C)(OC)[C@@H](O)[C@H](C)O2)[C@H](C)[C@@H](O[C@@H]2O[C@H](C)C[C@H](N(C)C)[C@H]2O)[C@](C)(OC)C[C@@H](C)C(=O)[C@H](C)[C@@H](O)[C@]1(C)O [CLARITHROMYCIN] | 8 µg/mL (≈ 10.7 µM) | 16 µg/mL (≈ 21.4 µM) | 8 µg/mL (≈ 10.7 µM) | 16 µg/mL (≈ 21.4 µM) | 8 µg/mL (≈ 10.7 µM) | 16 µg/mL (≈ 21.4 µM) | 8 µg/mL (≈ 10.7 µM) | 8 µg/mL (≈ 10.7 µM) | 8 µg/mL (≈ 10.7 µM) | – | – | – | – | – | – | – | – | – | – | –
C[C@@H](O)[C@H]1C(=O)N2C(C(=O)O)=C(S[C@@H]3CN[C@H](C(=O)N(C)C)C3)[C@H](C)[C@H]12 [MEROPENEM] | 0.063 µg/mL (≈ 0.164 µM) | 0.12 µg/mL (≈ 0.313 µM) | 0.12 µg/mL (≈ 0.313 µM) | 0.25 µg/mL (≈ 0.652 µM) | 0.25 µg/mL (≈ 0.652 µM) | 0.5 µg/mL (≈ 1.3 µM) | 0.031 µg/mL (≈ 0.0808 µM) | 0.063 µg/mL (≈ 0.164 µM) | 0.063 µg/mL (≈ 0.164 µM) | – | – | – | – | – | – | – | – | – | – | –
C[C@@H](O)[C@H]1C(=O)N2C(C(=O)O)=C(SC3CN(C4=NCCS4)C3)[C@H](C)[C@H]12 [TEBIPENEM] | 0.063 µg/mL (≈ 0.164 µM) | 0.12 µg/mL (≈ 0.313 µM) | 0.25 µg/mL (≈ 0.652 µM) | 0.5 µg/mL (≈ 1.3 µM) | 0.25 µg/mL (≈ 0.652 µM) | 1 µg/mL (≈ 2.61 µM) | 0.063 µg/mL (≈ 0.164 µM) | 0.12 µg/mL (≈ 0.313 µM) | 0.25 µg/mL (≈ 0.652 µM) | – | 3 | 3 | 3 | 3 | 3 | 3 | 3 | 3 | 3 | 3
